The values that follow come from ChEMBL document CHEMBL3272165, “Cycloalkanoindoles. 2. 1-Alkyl-1,2,3,4-tetrahydrocarbazole-1-ethanamines and related compounds. Potential antidepressants” (J Med Chem, 1976).

SMILES strings stand for the structures.

A short description of data set [1]: Acute toxicity in ip dosed albino mouse assessed as mortality measured for 5 days. The following applies: in vivo. It counts as organism-based. The method in brief:
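Graded intraperitoneal doses, five animals per group; approximate LD50 estimated from mortality recorded over the 5 days after dosing.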

Another data set relates to Mus musculus. Kind of data set: Antidepressant activity in ip dosed mouse assessed as prevention of reserpine-induced ptosis. The class given is functional. In short, it runs like this:
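Mice dosed ip with test compound; reserpine given to induce ptosis (adapted Petersen et al. method). The percentage of mice with ptosis prevented was recorded. ED50 (mg/kg) derived by the Finney method.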

The next data set relates to Rattus norvegicus. Put plainly: Antidepressant activity in ip dosed rat assessed as prevention of tetrabenazine-induced ptosis. The class given is functional. The method in brief:
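Rats dosed ip; tetrabenazine used to induce ptosis (modified Giurgea et al. method). ED50 (mg/kg) derived by the Finney method from prevention of ptosis.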

In the case of `Br.CCn1c2c(c3ccccc31)CCCC2(CC)CCN(C)C` (centres undefined), in data set [1], the median lethal dose (LD50) at 120 h was determined as 175 mg/kg. Further, the ED50 in the data set with Mus musculus is 0.7 mg/kg. Consider `CCn1c2c(c3cc(Cl)ccc31)CCCC2(C)CCN(C)C.Cl` (centres undefined), for which the 50% effective dose (ED50) in the data set with Mus musculus amounted to 0.19 mg/kg.

Take `CCc1cccc2c3c(n(CC)c12)C(C)(CCN(C)C)CCC3.O=C(O)/C=C/C(=O)O` (centres undefined): the ED50 in the data set on Mus musculus came out at 19 mg/kg. Take `CN(C)CCC1(C)CCCc2c1n(C)c1ccccc21.Cl` (centres undefined): in data set [1], the LD50 at 120 h came to 125 mg/kg. For the same compound, in the data set on Mus musculus, the ED50 was 0.8 mg/kg. Take `CCCn1c2c(c3ccccc31)CCCC2(C)CCN(C)C.Cl` (centres undefined): in data set [1], the 50% lethal dose (LD50) at 120 h turned out to be 125 mg/kg. The ED50 in the data set with Mus musculus amounted to 0.4 mg/kg. As for `CCn1c2c(c3ccccc31)CCCC2(C)CCN(C)C.Cl` (centres undefined), the LD50 at 120 h in data set [1] amounted to 125 mg/kg. In addition, the values for the ED50 with Mus musculus and in the data set with Rattus norvegicus were 0.12 mg/kg and 3.3 mg/kg, respectively. In the case of `CCn1c2c(c3ccccc31)CCCC2(C)CCNC.Cl` (centres undefined), the LD50 at 120 h in data set [1] worked out at 125 mg/kg. In the data set with Mus musculus, the ED50 was determined as 1.6 mg/kg. The like results for `CN(C)CCC1CCCc2c1n(C)c1ccccc21.Cl` (centres undefined) were, in that order, 125 mg/kg and 5 mg/kg.

On to `CN(C)CC1CCCc2c1[nH]c1ccc(Cl)cc21` (centres undefined), for which the 50% effective dose (ED50) in the data set with Mus musculus was greater than 30 mg/kg. For `Br.CCn1c2c(c3ccccc31)CCC2(C)CCN(C)C` (centres undefined), in the data set on Mus musculus, the ED50 was 0.75 mg/kg. As to `CCn1c2c(c3ccccc31)CCCCC2(C)CCN(C)C.Cl` (centres undefined), the LD50 at 120 h in data set [1] is 85 mg/kg. Moreover, in the data set with Mus musculus, the median effective dose (ED50) was found to be 0.27 mg/kg. Turning to `CN(C)CCC=C1c2ccccc2CCc2ccccc21` [AMITRIPTYLINE], in data set [1], the LD50 at 120 h amounted to 94 mg/kg. Besides, the values for the ED50 with Mus musculus and in the data set on Rattus norvegicus were 4.7 mg/kg and 37 mg/kg, respectively.

For the compound `CN(C)CCCN1c2ccccc2CCc2ccccc21` [IMIPRAMINE], the median effective dose (ED50) in the data set on Mus musculus amounted to 6 mg/kg; in the data set on Rattus norvegicus it was 22.6 mg/kg.
